Beta cell apopt = blocks beta cell apoptosis; INS-1E cytokine-induced death, ATP luminescence, 48 h; percent of positive-control rescue, neutral wells zero; protection from apoptosis, % (concentration not given with the values); hit rate 0.8% among 300,000;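 active = Every replicate reaches about 75%, or at least half do and their mean reaches it too, limit read from the data; inconclusive = At least half of replicates reach the limit but their mean does not; inactive = Under half of replicates reach the limit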;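 also: 0% = cytokine-treated negative control wells and 100% = positive control rescue; higher means more ATP so stronger rescue from cytokine killing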
SUMO Mot1 rescue = blocks SUMOylation pathway, rescuing yeast Mot1-301 growth; S. cerevisiae Mot1-301 growth rescue, ATP luminescence, 38.5C; percent above DMSO median, 100 means doubled; growth rescue, % at 18.8 µM; hit rate 1% among 320,000; AID 2716;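 active = every valid replicate shows activation above 250% relative to neutral control wells; inactive = the rest, any valid replicate at or below 250%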;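 also: OY570 slx delta 5 strain wells were the positive control but not used for scaling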
WT yeast gro inh = growth inhibition of WT yeast, mitochondrial fusion screen. mitochondrial fusion phenotypic screen, WT strain. inhibition, % at 10 µM. hit rate 2.1% among 190,000. AID 1362; in the data active = inhibition above about 58%; tested in S. cerevisiae
CSC inhib = cancer stem cell inhibition; inhibition, % at 7.5 µM; cancer stem cell-like cells viability, luminescence; AID 2717; hit rate 1.1% among 300,000; in the data active = inhibition above about 75%; inconclusive = no clear call, values can overlap the other calls; tested in HMLE shEcad cells
T cruzi inh = T. cruzi replication inhibition. T. cruzi beta-gal in NIH3T3, luminescence, 90 h. inhibition, % (concentration not given with the values). hit rate 1.4% among 300,000;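 active = mean inhibition across valid replicates above about 55%, limit read from the data; inconclusive = mean below that limit but half or more replicates reach it; inactive = mean below it, under half of replicates reach it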;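 also: signal also drops with host cell toxicity which is not excluded here; 0% = plate median of DMSO wells and 100% = zero luminescence signal; higher percent means less beta-gal luminescence so fewer parasites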
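Read-out: Parasite load inhibition, % | Test system: Mouse NIH/3T3 fibroblasts infected with β-gal-expressing T. cruzi Tulahuen C4 | Amount: 5,000 cells/well | Medium: DMEM, 2% fetal bovine serum | Signal: GalScreen β-gal luminescence, detergent lysis, 60 min | Timing: 3 h attach, ≥90 h co-culture | Also added: Tulahuen C4 trypomastigotes, 5000/well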
Efflux pump inh = antifungal efflux pump inhibition, Nile Red retention; inhibition, % at 10 µM; S. cerevisiae Candida pump triplex; AID 485275; hit rate 0.44% among 330,000;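 active = plate passing quality check with inhibition over a set limit, or well fluorescence over plate mean plus 4 SD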;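 also: Nile Red retained in pooled yeast measured as flow cytometry median fluorescence; 0% = buffer negative control and 100% = Enniatin B positive control; higher means more Nile Red kept so more efflux inhibition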
Mot1 SUMO dose = SUMO pathway inhibitors in yeast Mot1-301 growth; shares compounds with SUMO Mot1 rescue; S. cerevisiae Mot1-301 galactose growth, ATP luminescence, 24 h; -100 = growth of slx-deleted rescue strain; growth activity, percent, % at 42 µM; 2,300 tested, under 10 active; AID 493004;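 active = Signal drops as the depositor expects, and the fitted half-maximal dose is no more than ten times the top valid tested dose; inconclusive = Poor fit, or a flat curve whose signal drops by 30% to 70%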;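 also: more negative values mean stronger growth rescue toward the control strain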
* hit, by the source's call; i = inactive; ? = inconclusive; . = no result shown; + = active, no number; [ ] = remark or other dose. Compounds with a hit are over-represented: about 4.8% of the library has one in this group of screens.

SMILES | Beta cell apopt | SUMO Mot1 rescue | WT yeast gro inh | CSC inhib | T cruzi inh | Efflux pump inh | Mot1 SUMO dose
COc1ccc(NC(=O)CC(C)C)c(OC)c1 | -11 | 789* | -2 | -3 | -13 | 0 | 0
O=C(Nc1ccccn1)c1ccc(CN(c2ccccc2)S(=O)(=O)c2ccccc2)cc1 | . | 505* | -9 | 23 | 27 | 0 | 0
O=C(Nn1c(O)c(C=C2N=c3ccccc3=N2)sc1=S)c1ccccc1Cl | -17 | -9 | -9 | . | -1 | 1 | .
CCN1CSC(=S)N(Cc2ccc(OC)cc2)C1 | -6 | + | . | 47 | 20 | 0 | 0
CCCC1Cc2c(sc3ncnc(N)c23)CO1 (stereo not given) | 2 | 420* | 18 | 4 | -3 | 0 | -1
COc1ccc(/C=N/NC(=O)c2c(C)nc3ccccn23)cc1[N+](=O)[O-] | -2 | 569* | . | -12 | -5 | 0 | 0
Cc1onc(-c2c(F)cccc2Cl)c1C(=O)Nc1nnc(-c2ccccc2)s1 | 8 | 198 | -2 | 13 | 5 | 0 | .
C=CCn1c(=N)c(C(=O)NCCCOC)cc2c(=O)n3ccccc3nc21 | -5 | 603* | -5 | 2 | -2 | 0 | 0
CCCC(O)(CCC)C(=O)NNc1ccc(C)cc1 | 7 | 643* | . | 23 | 15 | 0 | 0
Cc1cc(C)n(C(=O)c2ccccc2[N+](=O)[O-])n1 | 3 | 438* | -16 | -6 | -4 | 0 | 0
CCOc1ccc2[nH]c(=O)c(CN(Cc3ccco3)Cc3nnnn3Cc3ccccc3)cc2c1 | -4 | 132 | -2 | -13 | 1 | 0 | .
O=C1C=C(c2cccc(O)c2)CCC1 | 0 | 7 | . | -16 | -6 | 0 | .
O=C(c1ccc(CS(=O)(=O)c2ccccc2)o1)N1CCOCC1 | -10 | 372* | 6 | -6 | -17 | 0 | 2
O=C(NCC1CCCO1)c1ccc(NC(=O)c2cc(F)c(F)cc2Cl)cc1 (stereo not given) | -4 | 22 | . | -10 | -10 | 0 | .
COc1ccc2nc(NC(=O)c3cc(S(=O)(=O)N4CCOCC4)ccc3C)sc2c1 | 7 | 529* | 15 | -10 | 13 | 0 | 0
CCOc1ccc(CN(C)CC(=O)Nc2ccc(N3CCOCC3)cc2)cc1OC | 2 | 16 | 2 | -3 | 10 | 0 | .
O=C(O)/C=C/c1cn(-c2ccccc2)nc1-c1cccc([N+](=O)[O-])c1 | 0 | 11 | . | 3 | 23 | 0 | .
COC(=O)c1ccc(CSc2nc3ccccc3c(=O)n2CC(C)C)o1 | 1 | 839* | 58* | 20 | 14 | 0 | 1
CCN1C(=S)N[C@@H](c2cccs2)C(C(=O)OC)=C1C | 0 | 896* | . | -4 | -19 | 0 | 0
CC(OC(=O)c1cccc(S(=O)(=O)N2CCCC2)c1)C(=O)NC1CCCCC1C (stereo not given) | 2 | 15 | . | -11 | 9 | 0 | .
CC(=O)Nc1nc(C)c(Oc2ccc(C)cc2)c(=O)[nH]1 | -2 | -21 | . | -19 | -29 | 0 | .
COc1ccc(NC(=S)N(CCCN2CCC(C)CC2)Cc2cccs2)cc1Cl | -2 | 3 | 16 | 17 | 23 | 0 | .
CCN1CCN(C(=O)c2ccc3nc(-c4ccccc4)c(-c4ccccc4)nc3c2)CC1 | 2 | 474* | . | -3 | 23 | 0 | 0
O=C1CN(C(=O)c2cccc(Br)c2)c2ccccc2N1 | 1 | 23 | . | 35 | -13 | 0 | .
CC(C)CC(=O)Nc1ccc(C(=O)CN2CCC(C)CC2)cc1 | 1 | 2 | 10 | -2 | -9 | 0 | .
SMILES | Beta cell apopt | SUMO Mot1 rescue | WT yeast gro inh | CSC inhib | T cruzi inh | Efflux pump inh | Mot1 SUMO dose
CC(=O)c1ccc(N=C2SCCCN2C(=O)C2CCCC2)cc1 | 2 | 398* | -4 | -6 | 4 | 0 | 0
COc1ccc(Cl)cc1NC(=O)NN1CCN(C)CC1 | -3 | 492 | . | 0 | 10 | 0 | .
COc1ccccc1CC(=O)N1CCOCC1 | -4 | 878* | . | -10 | -6 | 0 | 0
Cc1[nH]c(C)c(S(=O)(=O)NCc2ccco2)c1C(=O)N1CCCCC1 | -9 | 15 | . | -11 | -12 | 0 | .
Cc1cc(C)cc(N(CC(=O)Nc2cccc(C)n2)S(=O)(=O)c2c(C)noc2C)c1 | . | 528* | 7 | 6 | 2 | 0 | -1
CCOc1ccc2oc(C(=O)OC(C(=O)NC(N)=O)C(C)C)c(C)c2c1 (stereo not given) | -12 | 270 | . | -1 | 5 | 0 | .
Cc1ccc(S(=O)(=O)N(C)CC(=O)O/N=C(\N)c2ccccn2)cc1 | 3 | 399* | -17 | . | -7 | 0 | 1
Cc1nc2ccc(NC(=O)c3ccc(S(=O)(=O)N4CCOCC4)cc3)cc2s1 | 3 | + | -8 | -1 | 6 | 0 | 0
Cc1ccc(C(=O)NC(=S)NNC(=O)c2ccc([N+](=O)[O-])cc2)cc1 | 1 | 81 | . | -6 | 11 | 0 | .
O=C(Nc1cccc(C(=O)Nc2ccc(F)cc2F)c1)c1ccccc1 | 0 | + | . | -8 | -1 | 0 | -1
COc1ccccc1/C=C/C(=O)NC(=S)Nc1ccccn1 | 8 | -19 | . | 8 | 0 | 0 | .
CCOc1ccc(CN(C)C(C)C(=O)NCc2ccccc2)cc1 (stereo not given) | 6 | 401* | . | -3 | 15 | 0 | 0
CCOC(=O)c1c(C)n(C)c2cc(-c3ccc(C)cc3)c(O)cc12 | 4 | 645* | -11 | 10 | 2 | 0 | 0
COC(=O)c1cccc(NC(=O)c2cccnc2)c1 | -2 | + | -4 | -7 | -7 | 0 | 0
Cc1c(Br)c([N+](=O)[O-])nn1C(C)C(=O)Nc1c(C)n(C)n(-c2ccccc2)c1=O (stereo not given) | 0 | 26 | 3 | -9 | 24 | 0 | .
C=CCOC(=O)C1=C[C@@H](c2csc3ccccc23)[C@H](CCCO)[C@@H](OCC)O1 | 4 | -5 | . | -3 | -16 | . | .
CCNC(=O)COc1ccc(S(=O)(=O)Nc2ccccc2)cc1 | -2 | 798* | -3 | -1 | -3 | 0 | 0[21 µM]
Cc1[nH]n2c(=O)cc(-c3ccc([N+](=O)[O-])cc3)nc2c1-c1ccccc1 | 3 | -11 | . | -9 | 4 | 0 | .
COc1cc(OC)c2c(O)c3c(c(-c4c5c(c(O)c6c(OC)cc(OC)cc46)CO[C@@H](C)[C@H]5O)c2c1)[C@H](O)[C@H](C)OC3 | -4 | 7 | 5 | -2 | -14 | 0 | .
CCC(C)[C@H](NC(=O)Nc1ccc(S(N)(=O)=O)cc1)C(=O)OC (stereo not given in full) | -4 | 743* | . | -7 | -9 | 0 | 0
CCCCc1cc(=O)oc2cc(C)cc(OCC(=O)N3C[C@H]4C[C@@H](C3)c3cccc(=O)n3C4)c12 | -1 | 48 | . | -3 | 1 | 0 | .
CNC(=O)COC(=O)c1cc(-c2ccco2)nc2ccccc12 | 0 | + | . | 1 | 0 | 0 | 0

Screening data deposited in PubChem BioAssay by several laboratories.
